Experimental data as given in ChEMBL document CHEMBL1764968, “Structural simplification of bioactive natural products with multicomponent synthesis. 3. Fused uracil-containing heterocycles as novel topoisomerase-targeting agents” (2011).
Active and inactive are the calls of the source. The calls are words filed in the database; no cut-off is given here.

How the values were obtained:
A549 = assay: Cytotoxicity against human A549 cells after 72 hrs by MTT assay; assay type: functional; settings: A549, 72 h
Procedure, shortened: (§1)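 Cells plated 24 h in 96-well plates at 10,000–40,000 cells/mL depending on line. U373 grown in MEM, other lines in RPMI, both with 5% heat-inactivated FCS. Cells exposed to compounds (or none, control) for 72 h. MTT reduction to formazan read at 570 nm against 630 nm reference. Sextuplicate per condition.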

Jurkat = assay: Cytotoxicity against human Jurkat cells after 72 hrs by MTT assay; assay type: functional; procedure, shortened: as §1
MCF7 = assay: Cytotoxicity against human MCF7 cells after 72 hrs by MTT assay; assay type: functional; settings: MCF7, 72 h; procedure, shortened: as §1
HeLa = assay: Cytotoxicity against human HeLa cells after 72 hrs by MTT assay; assay type: functional; procedure, shortened: as §1
PC-3 = assay: Cytotoxicity against human PC3 cells after 72 hrs by MTT assay; assay type: functional; settings: PC-3, 72 h; procedure, shortened: as §1
SK-MEL = assay: Cytotoxicity against human SK-MEL cells after 72 hrs by MTT assay; assay type: functional; procedure, shortened: as §1
LoVo = assay: Cytotoxicity against human LoVo cells after 72 hrs by MTT assay; assay type: functional; procedure, shortened: as §1
[1] = Cytotoxicity against human U373 cells after 72 hrs by MTT assay; assay type: functional, U-373MG ATCC; settings: U373 MG; procedure, shortened: as §1
[2] = target: T1, DNA topoisomerase 1 (Homo sapiens) (UniProt P11387); assay: Effect on human DNA topoisomerase 1-mediated supercoiled pGEM1 plasmid DNA cleavage complex stabilization at up to 100 uM by agarose gel electrophoresis
T1 sequence (whole entry): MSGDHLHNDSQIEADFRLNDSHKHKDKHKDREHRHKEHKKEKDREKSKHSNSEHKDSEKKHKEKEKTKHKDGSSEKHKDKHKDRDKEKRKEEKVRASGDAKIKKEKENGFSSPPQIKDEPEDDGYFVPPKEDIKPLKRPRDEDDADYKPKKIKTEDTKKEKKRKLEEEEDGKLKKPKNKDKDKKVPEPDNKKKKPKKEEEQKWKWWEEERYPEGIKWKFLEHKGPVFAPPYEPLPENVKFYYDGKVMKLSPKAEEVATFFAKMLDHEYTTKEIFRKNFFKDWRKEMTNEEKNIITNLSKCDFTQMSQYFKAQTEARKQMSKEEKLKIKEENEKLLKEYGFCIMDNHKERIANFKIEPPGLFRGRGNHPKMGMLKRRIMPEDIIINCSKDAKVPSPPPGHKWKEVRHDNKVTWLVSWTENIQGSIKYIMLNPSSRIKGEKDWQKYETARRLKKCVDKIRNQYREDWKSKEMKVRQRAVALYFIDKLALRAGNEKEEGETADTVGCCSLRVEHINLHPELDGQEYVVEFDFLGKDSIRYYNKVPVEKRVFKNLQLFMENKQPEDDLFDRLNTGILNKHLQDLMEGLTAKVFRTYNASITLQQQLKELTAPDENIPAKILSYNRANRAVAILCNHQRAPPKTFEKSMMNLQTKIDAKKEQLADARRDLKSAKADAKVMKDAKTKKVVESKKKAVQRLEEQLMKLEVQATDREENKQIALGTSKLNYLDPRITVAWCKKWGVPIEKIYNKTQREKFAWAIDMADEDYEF

U-373MG ATCC = assay: Cytostatic activity against human U373 cells assessed as morphological changes after 72 hrs by phase contrast microscopy; assay type: functional, cell-based

Compound | GI50 (A549) [nM] | GI50 (Jurkat) [nM] | GI50 (MCF7) [nM] | GI50 (HeLa) [nM] | GI50 (PC-3) [nM] | GI50 (SK-MEL) [nM] | GI50 (LoVo) [nM] | GI50 [1] [nM] | Activity [2] | Activity (U-373MG ATCC)
O=C1C2=C(Nc3[nH]c(=O)[nH]c(=O)c3C2c2ccc(OC(F)(F)F)cc2)c2ccccc21 (configuration not stated) | 5700 | 960 | 5800 | 5600 |  |  |  |  |  | 
COc1cc(C2C3=C(Nc4[nH]c(=O)[nH]c(=O)c42)c2ccccc2C3=O)cc(Br)c1OC (configuration not stated) | 480 | 200 | 780 | 3800 | > 10000 | 480 | 380 | 370 |  | 
O=C1C2=C(Nc3[nH]c(=O)[nH]c(=O)c3C2c2ccnc3ccccc23)c2ccccc21 (configuration not stated) | 8600 | 8200 | 9400 | 5600 |  |  |  |  |  | 
COc1ccc(-c2c3c(nc4[nH]c(=O)[nH]c(=O)c24)-c2ccccc2C3=O)c(OC)c1OC | 260 | 470 | 470 | 310 | 900 | 430 | 350 | 360 |  | 
COc1ccc(C2C3=C(Nc4[nH]c(=O)[nH]c(=O)c42)c2ccccc2C3=O)cc1 (configuration not stated) | 9200 | 870 | 3600 | 6900 | 3000 | 4800 | 2200 | 4100 |  | 
COc1ccc(C2C3=C(Nc4[nH]c(=O)[nH]c(=O)c42)c2ccccc2C3=O)c(OC)c1OC (configuration not stated) | 540 | 490 | 480 | 350 | > 10000 | 400 | 220 | 260 |  | 
CC(C)c1ccc(C2C3=C(Nc4[nH]c(=O)[nH]c(=O)c42)c2ccccc2C3=O)cc1 (configuration not stated) | > 10000 | 960 | 9100 | 5800 |  |  |  |  |  | 
O=C1c2ccccc2-c2nc3[nH]c(=O)[nH]c(=O)c3c(-c3ccc(F)cc3)c21 | > 10000 | 7400 | > 10000 | > 10000 | 9000 | 10000 | 3500 | 8700 |  | 
CCOc1ccc(-c2c3c(nc4[nH]c(=O)[nH]c(=O)c24)-c2ccccc2C3=O)cc1 | 6000 | 760 | 5600 | 5300 |  |  |  |  |  | 
COc1ccc(-c2c3c(nc4[nH]c(=O)[nH]c(=O)c24)-c2ccccc2C3=O)cc1OC | 830 | 220 | 750 | 530 | > 10000 | 470 | 440 | 600 |  | 
CCOc1ccc(C2C3=C(Nc4[nH]c(=O)[nH]c(=O)c42)c2ccccc2C3=O)cc1 (configuration not stated) | 5800 | 910 | 6600 | 7400 |  |  |  |  |  | 
O=C1C2=C(Nc3[nH]c(=O)[nH]c(=O)c3C2c2ccc(F)c(Br)c2)c2ccccc21 (configuration not stated) | 5600 | 990 | 5500 | 5400 |  |  |  |  |  | 
O=C1c2ccccc2-c2nc3[nH]c(=O)[nH]c(=O)c3cc21 | > 10000 | > 10000 | > 10000 | > 10000 | > 10000 | 10000 | 9500 | 7500 |  | 
O=C1C2=C(Nc3[nH]c(=O)[nH]c(=O)c3C2c2ccc3c(c2)OCCO3)c2ccccc21 (configuration not stated) | 7800 | 6900 | 8400 | 5400 |  |  |  |  |  | 
O=C1c2ccccc2-c2nc3[nH]c(=O)[nH]c(=O)c3c(-c3ccc(F)c(Br)c3)c21 | 2800 | 980 | 5500 | 5600 |  |  |  |  |  | 
CC(C)c1ccc(-c2c3c(nc4[nH]c(=O)[nH]c(=O)c24)-c2ccccc2C3=O)cc1 | 8200 | 490 | 6900 | 850 |  |  |  |  |  | 
O=C1c2ccccc2-c2nc3[nH]c(=O)[nH]c(=O)c3c(-c3ccc(Cl)c(Cl)c3)c21 | 120 | 230 | 740 | 350 | > 10000 | 80 | 70 | 80 |  | 

Compound | GI50 (A549) [nM] | GI50 (Jurkat) [nM] | GI50 (MCF7) [nM] | GI50 (HeLa) [nM] | GI50 (PC-3) [nM] | GI50 (SK-MEL) [nM] | GI50 (LoVo) [nM] | GI50 [1] [nM] | Activity [2] | Activity (U-373MG ATCC)
O=C1c2ccccc2-c2nc3[nH]c(=O)[nH]c(=O)c3c(-c3ccc(Cl)cc3Cl)c21 | 7800 | 810 | 7400 | 890 | 2800 | 3500 | 2900 | 4200 |  | 
COc1cc(-c2c3c(nc4[nH]c(=O)[nH]c(=O)c24)-c2ccccc2C3=O)cc(Br)c1OC | 310 | 170 | 950 | 340 | > 10000 | 470 | 350 | 600 |  | 
O=C1C2=C(Nc3[nH]c(=O)[nH]c(=O)c3C2c2ccc(Cl)cc2Cl)c2ccccc21 (configuration not stated) | 7400 | 760 | 7000 | 950 | 2400 | 3900 | 1400 | 4200 |  | 
O=C1C2=C(Nc3[nH]c(=O)[nH]c(=O)c3C2c2ccc(C(F)(F)F)cc2)c2ccccc21 (configuration not stated) | 5200 | 2200 | 1500 | 5600 |  |  |  |  |  | 
Cc1ccc(C2C3=C(Nc4[nH]c(=O)[nH]c(=O)c42)c2ccccc2C3=O)cc1C (configuration not stated) | 290 | 190 | 340 | 780 | 4200 | 960 | 490 | 430 | inactive | Active
O=C1C2=C(Nc3[nH]c(=O)[nH]c(=O)c3C2c2ccc(Cl)c(Cl)c2)c2ccccc21 (configuration not stated) | 590 | 350 | 800 | 5800 | 6200 | 500 | 460 | 420 |  | 
Cc1ccc(-c2c3c(nc4[nH]c(=O)[nH]c(=O)c24)-c2ccccc2C3=O)cc1 | 5800 | 1100 | 6400 | 6400 |  |  |  |  |  | 
COc1ccc(C2C3=C(Nc4[nH]c(=O)[nH]c(=O)c42)c2ccccc2C3=O)cc1OC (configuration not stated) | 4800 | 400 | 690 | 600 | > 10000 | 860 | 800 | 700 |  | 
O=C1C2=C(Nc3[nH]c(=O)[nH]c(=O)c3C2c2ccc(F)cc2)c2ccccc21 (configuration not stated) | > 10000 | > 10000 | > 10000 | > 10000 | 4000 | 10000 | 4600 | 5600 |  | 
O=C1c2ccccc2-c2nc3[nH]c(=O)[nH]c(=O)c3c(-c3ccc(OC(F)(F)F)cc3)c21 | 8000 | 950 | 6600 | 5800 |  |  |  |  |  | 
O=C1c2ccccc2-c2nc3[nH]c(=O)[nH]c(=O)c3c(-c3ccc(C(F)(F)F)cc3)c21 | 7800 | 960 | 5600 | 3800 |  |  |  |  |  | 
O=C1c2ccccc2-c2nc3[nH]c(=O)[nH]c(=O)c3c(-c3ccnc4ccccc34)c21 | > 10000 | 8200 | 9500 | 7600 |  |  |  |  |  | 
Cc1ccc(C2C3=C(Nc4[nH]c(=O)[nH]c(=O)c42)c2ccccc2C3=O)cc1 (configuration not stated) | 5900 | 5600 | 7600 | 8600 |  |  |  |  |  | 
CC[C@@]1(O)C(=O)OCc2c1cc1n(c2=O)Cc2cc3ccccc3nc2-1 [CAMPTOTHECIN] | 200 | 90 | 6000 | 1300 | 480 | 47 | 8 | 33 |  | 
O=C1c2ccccc2-c2nc3[nH]c(=O)[nH]c(=O)c3c(-c3ccc4c(c3)OCCO4)c21 | 7500 | 5500 | 8500 | 8800 |  |  |  |  |  | 
COc1ccc(-c2c3c(nc4[nH]c(=O)[nH]c(=O)c24)-c2ccccc2C3=O)cc1 | > 10000 | 960 | 2400 | 5500 | 880 | 4700 | 870 | 2400 |  | 
